Assay outcomes: PubChem, Sanford-Burnham Center for Chemical Genomics
Jurkat NFkB inh – inhibitors of induced NF-kB luciferase reporter, primary screen, TCR NF-kB activation inhibitor project, cell-based, luminescence, uHTS; Jurkat, PMA/ionomycin-induced NF-kB luciferase reporter; inhibition, % at 4 µM; 330,000 compounds, 0.53% hits; AID 435003, 2010; in the data active means inhibition above about 50%
697 NFkB inh – inhibitors of PMA/ionomycin-induced NF-kB reporter, 697 cells, primary screen, B-cell NF-kB inhibitor project, cell-based, luminescence, uHTS | inhibition, % at 4 µM | 697 B-cell NF-kB luciferase reporter, 16 h | AID 435022, 2010 | 330,000 compounds, 0.33% hits; in the data active means inhibition above about 35%
CRFBP-R2 block – antagonists of CRF-BP/CRF-R2 complex, primary screen, cell-based, HEK293, calcium dye fluorescence, uHTS | CRF-induced calcium fluorescence | inhibition, % at 11.8 µM | 350,000 compounds, 0.59% hits | AID 588475, 2011;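 active means inhibition of the ligand-induced calcium signal above about 50% at the single tested concentration, limit read from the data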
UPR XBP1 act – activators of adaptive XBP1 UPR arm, primary screen, cell-based, CHO-XBP1 luciferase reporter, luminescence, uHTS | activation, % at 20 µM | 330,000 compounds, 0.33% hits | IRE1-XBP1 UPR activation; percent of tunicamycin response, DMSO as zero | AID 463104, 2010;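 active means versus positive control, 20 µM dose yields 30% or more activation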;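 further: 100% = tunicamycin at 10 µg/mL and 0% = DMSO only wells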
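Material: CHO-XBP1 cells stably carrying IRE1-XBP1-driven luciferase reporter | Medium: F12 with 10% serum | Compound dosing: 20 µM single concentration, DMSO 1% | Incubation: Overnight seeding at 37 °C, 6 h compound treatment at 37 °C | Detection: Steady-Glo luminescence read | Read-out basis: % activation of reporter signal versus tunicamycin and DMSO controls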
UPR CHOP act – activators of apoptotic CHOP UPR arm, primary screen, cell-based, CHO-CHOP luciferase reporter, luminescence, uHTS. 330,000 compounds, 0.34% hits. UPR activation; percent of tunicamycin response over DMSO baseline. activation, % at 10 µM;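 active means at 10 µM dose, activation of 40% or more, normalized to positive control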;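 further: 100% = tunicamycin at 10 µg/mL and 0% = DMSO alone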
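measured by = luciferase luminescence | assay system = CHO-CHOP cells, stable luciferase reporter of PERK-eIF2a-CHOP signalling | amount = 500 reporter cells seeded per well | timing = 6 h compound exposure at 37 °C after overnight seeding | controls = positive tunicamycin 10 µg/mL, negative DMSO alone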
697 NFkB conf – PMA/ionomycin-induced NF-kB reporter inhibitors, 697 retest, confirmation, B-cell NF-kB inhibitor project, cell-based, luminescence, single concentration | shares compounds with 697 NFkB inh | 697 B-cell NF-kB luciferase, 16 h | inhibition, % at 4 µM | 2,000 compounds, 35% hits; in the data active means inhibition mostly above about 28%, no sharp cut-off; inactive means mostly below about 22%
Numbers without * were called inactive; i = inactive; / = no result shown. In the library only some 1.8% were active in any assay of this set; here they are far more common.

SMILES	Jurkat NFkB inh	697 NFkB inh	CRFBP-R2 block	UPR XBP1 act	UPR CHOP act	697 NFkB conf
CCC(=O)N1c2ccccc2C(N(C(C)=O)c2ccccc2)CC1C (centres undefined)	11.6	37.3*	13.2	0.3	1.2	45.0*
CC(C)CNC(=O)/C=C/C=C/c1ccc2c(c1)OCO2	-21.7	10.2	-13.0	-0.2	4.4	/
O=S(=O)(NC1=NCCCCC1)c1ccc(Cl)cc1Cl	-12.4	12.9	-3.4	-3.8	-0.5	/
Cc1ccccc1NC(=O)/C(C#N)=C\c1cc(C)n(-c2ccc(C(=O)O)cc2)c1C	4.9	39.7*	-4.5	0.2	1.1	2.6
O=C(Cc1ccc(Cl)cc1)NN1C(=O)c2ccccc2C1=O	2.1	-2.9	-0.6	-0.4	-0.3	/
NS(=O)(=O)c1ccc(CCNC(=O)CSc2nc3ccsc3c(=O)n2CC2CCC(C(=O)O)CC2)cc1 (centres undefined)	3.4	35.6*	13.8	0.8	0.8	9.6
Fc1cccc(C2NN=C(c3ccccc3)S2)c1 (centres undefined)	-140.3	-299.5	-28.0	-3.3	-3.0	-217.9
Cc1onc(-c2ccccc2)c1C(=O)N1CCC(CO)(Cc2ccccc2)CC1	-6.2	-7.0	-12.3	0.2	-3.0	/
NC(=O)c1ccc(C(=O)N/N=C/c2cccc(Oc3ccccc3)c2)cc1	-0.8	-8.7	-0.7	-4.5	-0.7	/
O=C(CCN1C(=O)/C(=C/c2ccccc2)SC1=S)Nc1ccccn1	4.5	3.3	7.6	-2.9	1.2	/
CC(C)(CSc1ccccn1)NS(=O)(=O)c1ccccc1	5.4	0.9	10.5	-1.8	2.4	/
COc1ccc(-c2noc(N3CCC(C(=O)Nc4cccc(OC)c4)CC3)n2)cc1	20.0	42.3*	-21.1	-1.5	0.2	34.5*
Cc1ccc(-c2cc3nc(C)cc(NCc4ccco4)n3n2)cc1	-130.4	-255.9	-0.5	-0.2	4.9	-238.3
CCC(C)c1ccc(-c2cc(C(=O)OCC(=O)Nc3cc(C)on3)c3ccccc3n2)cc1 (centres undefined)	-53.8	i	-11.1	-7.7	0.5	-485.8
CCOC(=O)c1c(NC(=O)c2c(-c3ccccc3)noc2C)sc(C)c1-c1ccccc1	-28.2	i	-15.6	-3.6	0.3	i
Cc1cccc(NC(=O)c2nc[nH]c2C(=O)NC[C@H](C)O)c1	/	/	4.8	/	/	/
O=C1C=C(c2ccc3c(c2)OCO3)C[C@@H](c2ccc3c(c2)OCO3)C1	-0.9	-11.7	1.7	3.1	2.2	/
Cc1ccc(/C=C2\SC(=S)N(CCCC(=O)Nc3ccccn3)C2=O)cc1	5.0	80.8*	-4.8	-8.2	-10.9	95.8*
Clc1ccccc1-c1nnc(-c2ccccc2Cl)o1	-76.3	-125.0	-4.6	4.8	3.5	/
O=C(O)c1ccc(S(=O)(=O)N2CCC(NC(=O)C3CCCCC3)CC2)cc1	10.8	5.1	-1.3	-1.2	1.0	/
CC1CCC(NC(=O)c2cc(C3CC3)nn2-c2ccccc2)CC1 (centres undefined)	-0.9	-13.1	12.3	7.3	5.4	/
NS(=O)(=O)c1ccc(NC2=CC(=O)C(=O)c3ccccc32)cc1	-3.9	12.0	27.4	9.9	15.8	/
CCOc1cc2nc(-c3ccc(OC)c(OC)c3)nc(N3CCOCC3)c2cc1OC	-40.1	44.6*	-24.7	5.2	0.5	38.3*
CC(=O)Nc1ccc(/C=C(\C#N)C(=O)NC2CCCCC2)cc1	3.0	45.9*	-48.8	-5.4	-1.5	-7.9
O=C(Nc1ccc(-c2noc(-c3cccs3)n2)cc1)c1cccnc1	-101.3	-288.6	-22.4	2.9	2.2	-279.6
SMILES	Jurkat NFkB inh	697 NFkB inh	CRFBP-R2 block	UPR XBP1 act	UPR CHOP act	697 NFkB conf
Cc1cc(C)nc(NC2=NCC(=O)N2c2ccc(F)c(Cl)c2)n1	10.2	39.8*	12.8	-4.1	-0.9	15.6
COc1ccc(N(CC(=O)Nc2c(C)n(C)n(-c3ccccc3)c2=O)S(=O)(=O)c2ccc(C)cc2)cc1	4.0	4.0	42.0	0.3	-0.8	/
O=C(CCC(=O)N1CCOCC1)NCCc1ccccc1	-0.5	-7.9	-13.7	3.2	0.0	/
CC(=O)Nc1sc(C)c(C)c1C(=O)OCC(=O)Nc1ccccc1	-31.2	-26.9	2.5	28.6	2.0	/
Cc1c(C(=O)Nc2ccccc2[N+](=O)[O-])csc1-c1ccccc1	-137.8	-141.4	-8.4	-0.4	4.0	/
Cc1noc(C)c1COc1ccc(C(=O)OCC(=O)Nc2cccc(S(=O)(=O)N3CCOCC3)c2)cc1	5.4	38.8*	-11.9	-2.6	-1.0	-0.1
Nc1nc(SCc2ccc(Cl)cc2Cl)c2ncn(C3OC(CO)C(O)C3O)c2n1 (centres undefined)	/	/	-13.1	/	/	/
Cc1ccc(N=C/C(C(=O)C(F)(F)F)=C(\O)c2cccs2)cc1	-99.9	-359.5	-16.4	4.4	4.5	-148.4
O=C(NNC(=O)c1ccccc1O)c1ccc(Cl)c(S(=O)(=O)N2CCc3ccccc32)c1	-9.8	85.2*	-7.2	-0.1	3.1	97.0*
Cc1ccc(-c2nn3c(C)nnc3c3ccccc23)cc1S(=O)(=O)NCCO	-4.9	18.1	5.3	-1.9	-1.3	/
CCc1ccc2[nH]c3nc(N/N=C/c4cccc(O)c4)nnc3c2c1	22.1	60.5*	20.8	-3.4	4.9	76.4*
Cc1oc(-c2ccc(-c3ccccc3)cc2)nc1CN(C)C1CCOC1 (centres undefined)	-50.7	-311.1	-22.9	3.1	8.7	-338.5
Cc1ccccc1C(=O)Nc1ccc2c(c1)CCCN2C(=O)c1cccs1	-51.7	i	24.7	-1.9	1.0	i
Cc1ccc(-c2nn3c(C)nnc3c3ccccc23)cc1S(=O)(=O)NC(C)(C)CO	-0.9	35.6*	19.5	0.3	-1.1	61.5*
CCN(Cc1ccc(C#CCCO)cc1)CC1CCCN(CCc2cccc(F)c2)C1 (centres undefined)	-4.5	-12.9	-1.7	-4.6	1.0	/
CC(=O)N1CCN(c2nc(C)nc3sc4c(c23)CCC(C)C4)CC1 (centres undefined)	9.6	-1.2	18.2	-0.1	-0.1	/
Cc1nc2cc(-c3ccc(Cl)cc3)nn2c(C)c1CCC(=O)NCc1ccco1	16.6	43.4*	21.8	-1.8	0.2	31.3*
Cc1nc2ccccc2c2nc(N)nn12	1.0	17.3	1.3	0.4	-1.8	/
O=C(NCc1cccs1)Nc1cccs1	5.9	26.7	-11.7	-1.3	2.0	/
Cc1ccc(-c2nn3c(C)nnc3c3ccccc23)cc1S(=O)(=O)NCc1ccco1	0.1	42.6*	-21.4	2.1	0.0	43.3*
COc1ccc(N(CC(=O)N2CCN(c3ccc(Cl)cc3)CC2)S(=O)(=O)c2c(C)n[nH]c2C)cc1	13.6	36.6*	-1.1	-3.2	2.2	31.6*
O=C(Nc1ccccc1C(=O)Nc1nnc(C(F)(F)F)s1)c1ccccc1	-3.1	96.2*	36.8	2.0	5.7	93.5*
COc1ccc(-c2cc3ccc(OC)cc3cn2)cc1	-143.8	-327.2	5.6	-6.5	-3.8	-390.1
